Experimental data published in article PMC8378419 (ACS chemical neuroscience, 2019).
Each block holds one molecule with its values, some of them ahead of it.

Assays:
α1d-AR = biological target: T1, α1d-AR (Homo sapiens, UniProt P25100); experiment: radioligand competition, [3H]prazosin; type: binding; details: Cheng-Prusoff
T1 sequence (P25100 1-572): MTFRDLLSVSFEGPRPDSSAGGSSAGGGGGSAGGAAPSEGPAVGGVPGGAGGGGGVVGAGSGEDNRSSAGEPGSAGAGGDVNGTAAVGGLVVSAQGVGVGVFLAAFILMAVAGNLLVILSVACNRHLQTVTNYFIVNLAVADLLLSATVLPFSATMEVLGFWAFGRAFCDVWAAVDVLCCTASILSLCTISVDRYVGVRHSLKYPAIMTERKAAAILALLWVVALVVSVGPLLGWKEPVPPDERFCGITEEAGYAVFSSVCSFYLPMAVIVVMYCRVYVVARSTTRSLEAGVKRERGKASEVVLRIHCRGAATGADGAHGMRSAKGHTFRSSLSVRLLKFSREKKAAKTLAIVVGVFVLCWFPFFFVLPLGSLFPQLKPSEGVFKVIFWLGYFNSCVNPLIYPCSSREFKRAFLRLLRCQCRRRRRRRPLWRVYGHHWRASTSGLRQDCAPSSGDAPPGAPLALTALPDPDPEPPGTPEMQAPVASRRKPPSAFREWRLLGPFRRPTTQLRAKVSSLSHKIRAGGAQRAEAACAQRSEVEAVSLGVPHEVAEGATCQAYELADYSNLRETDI
How it was run: (§1)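 Binding was measured with [3H]prazosin on cloned human α1-adrenoceptor subtypes expressed in CHO cells. Each experiment was run in triplicate.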

α1a-AR = biological target: T2, α1a-AR (Homo sapiens, UniProt P35348); experiment: radioligand competition, [3H]prazosin; type: binding; details: Cheng-Prusoff
T2 sequence (P35348 1-466): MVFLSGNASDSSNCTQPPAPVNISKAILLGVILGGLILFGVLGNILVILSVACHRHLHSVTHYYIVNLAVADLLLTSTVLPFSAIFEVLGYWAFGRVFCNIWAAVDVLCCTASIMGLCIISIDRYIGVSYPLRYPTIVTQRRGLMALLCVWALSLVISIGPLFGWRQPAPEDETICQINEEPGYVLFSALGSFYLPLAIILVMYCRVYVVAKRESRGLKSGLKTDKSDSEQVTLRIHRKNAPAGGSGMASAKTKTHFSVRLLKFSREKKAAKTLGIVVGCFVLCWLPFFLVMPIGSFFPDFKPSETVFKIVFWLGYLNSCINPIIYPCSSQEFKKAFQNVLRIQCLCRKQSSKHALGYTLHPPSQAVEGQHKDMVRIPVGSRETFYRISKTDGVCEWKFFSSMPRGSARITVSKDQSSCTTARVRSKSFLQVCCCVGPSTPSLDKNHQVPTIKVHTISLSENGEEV
How it was run: as §1

5-HT1A [1] = biological target: T3, 5-HT1A (Homo sapiens, UniProt P08908); experiment: radioligand competition, [3H]8-OH-DPAT; type: binding; details: Cheng-Prusoff
T3 sequence (P08908 1-422): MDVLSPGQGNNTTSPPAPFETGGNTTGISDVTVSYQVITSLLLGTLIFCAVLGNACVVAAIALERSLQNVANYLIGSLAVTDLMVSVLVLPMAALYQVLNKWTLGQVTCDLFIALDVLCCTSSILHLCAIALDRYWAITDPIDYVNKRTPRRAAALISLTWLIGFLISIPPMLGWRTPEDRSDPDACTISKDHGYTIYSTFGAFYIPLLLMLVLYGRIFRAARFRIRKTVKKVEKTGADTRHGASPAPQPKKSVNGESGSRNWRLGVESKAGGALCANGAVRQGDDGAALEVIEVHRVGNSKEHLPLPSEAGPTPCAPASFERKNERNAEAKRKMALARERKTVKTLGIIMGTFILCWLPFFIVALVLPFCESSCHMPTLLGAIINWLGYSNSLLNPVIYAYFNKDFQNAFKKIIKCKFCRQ
How it was run: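 Human cloned 5-HT1A receptors expressed in HeLa cells were labelled with [3H]8-OH-DPAT and displaced by the test compound. Each experiment was run in triplicate.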

hD4 = biological target: T4, hD4 (Homo sapiens, UniProt P21917); experiment: radioligand competition, [3H]N-methylspiperone; type: binding; details: Cheng-Prusoff
T4 sequence (P21917 1-419): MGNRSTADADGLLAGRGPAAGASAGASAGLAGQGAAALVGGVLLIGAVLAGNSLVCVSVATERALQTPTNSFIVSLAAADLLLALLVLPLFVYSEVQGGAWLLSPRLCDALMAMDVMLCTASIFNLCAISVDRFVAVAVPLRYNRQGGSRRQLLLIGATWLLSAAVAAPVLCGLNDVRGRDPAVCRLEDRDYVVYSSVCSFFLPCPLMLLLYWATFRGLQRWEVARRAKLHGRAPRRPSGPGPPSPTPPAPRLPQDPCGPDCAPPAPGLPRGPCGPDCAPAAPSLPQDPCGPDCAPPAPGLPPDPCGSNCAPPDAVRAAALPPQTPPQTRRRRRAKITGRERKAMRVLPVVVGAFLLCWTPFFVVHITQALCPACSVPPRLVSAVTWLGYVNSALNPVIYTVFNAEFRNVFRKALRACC
How it was run: (§2)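 Radioligand displacement used [3H]N-methylspiperone at human D3 or D4 receptors stably expressed in HEK293 cells. Samples were run in triplicate. IC50 values were converted to Ki with the Cheng–Prusoff equation and given as pKi (−logKi).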

hD3 [2] = biological target: T5, hD3 (Homo sapiens, UniProt P35462); experiment: radioligand competition, [3H]N-methylspiperone; type: binding; details: Cheng-Prusoff
T5 sequence (P35462 whole entry): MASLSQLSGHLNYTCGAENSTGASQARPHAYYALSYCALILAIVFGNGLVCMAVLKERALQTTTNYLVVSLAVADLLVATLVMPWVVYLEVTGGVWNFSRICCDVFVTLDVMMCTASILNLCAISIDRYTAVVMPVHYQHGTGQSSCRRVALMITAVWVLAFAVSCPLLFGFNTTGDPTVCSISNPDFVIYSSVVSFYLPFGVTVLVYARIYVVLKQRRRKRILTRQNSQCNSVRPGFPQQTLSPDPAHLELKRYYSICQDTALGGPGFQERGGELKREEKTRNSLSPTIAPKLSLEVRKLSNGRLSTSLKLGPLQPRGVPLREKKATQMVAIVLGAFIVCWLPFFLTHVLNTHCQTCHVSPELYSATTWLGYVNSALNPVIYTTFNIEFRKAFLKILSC
How it was run: as §2

α1b-AR = biological target: T6, α1b-AR (Homo sapiens, UniProt P35368); experiment: radioligand competition, [3H]prazosin; type: binding; details: Cheng-Prusoff
T6 sequence (P35368 1-520): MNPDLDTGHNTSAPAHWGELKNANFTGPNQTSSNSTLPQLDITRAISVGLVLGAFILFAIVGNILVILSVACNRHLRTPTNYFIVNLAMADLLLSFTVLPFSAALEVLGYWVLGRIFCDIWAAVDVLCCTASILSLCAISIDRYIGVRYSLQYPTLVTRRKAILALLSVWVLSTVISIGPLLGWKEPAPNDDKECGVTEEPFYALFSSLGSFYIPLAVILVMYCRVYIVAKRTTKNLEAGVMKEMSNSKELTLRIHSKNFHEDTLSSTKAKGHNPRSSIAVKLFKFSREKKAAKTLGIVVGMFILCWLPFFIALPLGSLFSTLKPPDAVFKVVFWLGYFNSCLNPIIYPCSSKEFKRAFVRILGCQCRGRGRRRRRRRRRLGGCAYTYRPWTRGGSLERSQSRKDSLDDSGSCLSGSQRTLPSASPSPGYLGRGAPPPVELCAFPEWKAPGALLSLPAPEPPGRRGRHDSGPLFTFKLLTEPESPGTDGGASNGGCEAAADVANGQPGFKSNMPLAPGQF
How it was run: as §1

D1 = D1 (Homo sapiens, UniProt P21728); experiment: cAMP assay; type: cell-based; details: antagonist
D1, sequence (P21728 whole entry): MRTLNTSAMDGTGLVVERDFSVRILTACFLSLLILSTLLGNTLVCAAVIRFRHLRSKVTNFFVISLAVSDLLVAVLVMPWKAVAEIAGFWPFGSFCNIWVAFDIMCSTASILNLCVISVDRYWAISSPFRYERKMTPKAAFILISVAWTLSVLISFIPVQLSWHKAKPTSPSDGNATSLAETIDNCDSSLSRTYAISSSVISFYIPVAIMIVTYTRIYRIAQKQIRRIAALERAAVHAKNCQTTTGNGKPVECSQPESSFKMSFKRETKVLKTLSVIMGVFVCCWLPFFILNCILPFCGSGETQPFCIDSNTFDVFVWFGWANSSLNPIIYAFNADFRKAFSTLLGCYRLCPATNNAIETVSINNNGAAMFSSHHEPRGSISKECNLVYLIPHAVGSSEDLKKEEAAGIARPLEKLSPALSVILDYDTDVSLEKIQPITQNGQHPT

5-HT1A [3] = biological target: T3, 5-HT1A; experiment: […]GTPγS binding; type: biochemical; details: agonist
hD3 [4] = biological target: T5, hD3; experiment: mitogenesis assay; type: cell-based; details: full agonist

SMILES: c1ccc(C2(c3ccccc3)COCC(CNCCOc3ccc4c(c3)OCO4)O2)cc1 (centres unmarked) [compound 13, 2-(Benzo[d][1,3]dioxol-5-yloxy)-N-((6,6-diphenyl-1,4-dioxan-2-yl)methyl)ethanamine]
- pKi, human cloned receptor / α1 ^d (α1d-AR): 6.81
- pKi, human cloned receptor / α1 ^a (α1a-AR): 6.32
- pKi, human cloned receptor / 5-HT1A (5-HT1A [1]): 8.04
- pKi, human cloned receptor / D4 (hD4): 6.79
- pKi, human cloned receptor / D3 (hD3 [2]): 6.99
- pKi, human cloned receptor / D2 (α1b-AR): < 6

- pKi, human cloned receptor / D4 (hD4): 5.77
- pKi, human cloned receptor / D3 (hD3 [2]): 6.34
SMILES: COc1cccc(OC)c1OCCNCC1COCC(c2ccccc2)(c2ccccc2)O1 (centres unmarked) [compound 2, 2]

- pKi, human cloned receptor / D3 (hD3 [2]): 7.92
SMILES: c1ccc(OCCNCC2COCC(c3ccccc3)(c3ccccc3)O2)cc1 (centres unmarked) [compound 4, N-((6,6-diphenyl-1,4-dioxan-2-yl)methyl)-2-phenoxyethan-1-amine]

SMILES: Oc1ccc(OCCNCC2COCC(c3ccccc3)(c3ccccc3)O2)cc1 (centres unmarked) [compound 10, 10]
- pKi, human cloned receptor / α1 ^d (α1d-AR): 7.01
- pKi, human cloned receptor / α1 ^a (α1a-AR): 6.56
- pKi, human cloned receptor / 5-HT1A (5-HT1A [1]): 7.59
- pKi, human cloned receptor / D4 (hD4): 6.49
- pKi, human cloned receptor / D3 (hD3 [2]): 7.37
- pKi, human cloned receptor / D2 (α1b-AR): < 6

SMILES: Oc1cccc(OCCNCC2COCC(c3ccccc3)(c3ccccc3)O2)c1 (centres unmarked) [compound 8, 3-(2-(((6,6-Diphenyl-1,4-dioxan-2-yl)methyl)amino)ethoxy)phenol]
- Functional profile of 8 / pEC50 (pIC50) (D1): 5.49 ± 0.10
- pKi, human cloned receptor / α1 ^d (α1d-AR): 6.56
- pKi, human cloned receptor / α1 ^a (α1a-AR): < 6
- Functional profile of 8 / pEC50 (pIC50) (5-HT1A [3]): 8.28 ± 0.15
- Functional profile of 8 / pEC50 (pIC50) (hD3 [4]): 8.99 ± 0.09
- pKi, human cloned receptor / α1 ^a (α1b-AR): < 6

- pKi, human cloned receptor / D4 (hD4): 6.87
- pKi, human cloned receptor / D3 (hD3 [2]): 6.79
SMILES: COc1cccc(OCCNCC2COCC(c3ccccc3)(c3ccccc3)O2)c1OC (centres unmarked) [compound 11, 2-(2,3-Dimethoxyphenoxy)-N-((6,6-diphenyl-1,4-dioxan-2-yl)methyl)ethanamine]

SMILES: COc1ccc(OCCNCC2COCC(c3ccccc3)(c3ccccc3)O2)cc1OC (centres unmarked) [compound 12, 2-(3,4-Dimethoxyphenoxy)-N-((6,6-diphenyl-1,4-dioxan-2-yl)methyl)ethanamine]
- pKi, human cloned receptor / D3 (α1d-AR): < 6
- pKi, human cloned receptor / D3 (α1a-AR): < 6
- pKi, human cloned receptor / 5-HT1A (5-HT1A [1]): 7.71
- pKi, human cloned receptor / D4 (hD4): 5.84
- pKi, human cloned receptor / D3 (hD3 [2]): 6.10
- pKi, human cloned receptor / D3 (α1b-AR): < 6

SMILES: COc1ccc(OCCNCC2COCC(c3ccccc3)(c3ccccc3)O2)cc1 (centres unmarked) [compound 9, N-((6,6-Diphenyl-1,4-dioxan-2-yl)methyl)-2-(4-methoxyphenoxy)ethanamine]
- pKi, human cloned receptor / D3 (α1d-AR): < 6
- pKi, human cloned receptor / D3 (α1a-AR): < 6
- pKi, human cloned receptor / 5-HT1A (5-HT1A [1]): 7.17
- pKi, human cloned receptor / D4 (hD4): 6.45
- pKi, human cloned receptor / D3 (hD3 [2]): 6.41
- pKi, human cloned receptor / D3 (α1b-AR): < 6

SMILES: COc1cccc(OCCNCC2COCC(c3ccccc3)(c3ccccc3)O2)c1 (centres unmarked) [compound 7, N-((6,6-Diphenyl-1,4-dioxan-2-yl)methyl)-2-(3-methoxyphenoxy)ethanamine]
- pKi, human cloned receptor / α1 ^d (α1d-AR): 6.98
- pKi, human cloned receptor / α1 ^a (α1a-AR): 6.41
- pKi, human cloned receptor / 5-HT1A (5-HT1A [1]): 8.91
- pKi, human cloned receptor / D4 (hD4): 6.45
- pKi, human cloned receptor / D3 (hD3 [2]): 7.37
- pKi, human cloned receptor / D2 (α1b-AR): < 6
